{
  "source": "ChEMBL document CHEMBL5344453",
  "about": "“Selective Recognition of c-KIT 1 G-Quadruplex by Structural Tuning of Heteroaromatic Scaffolds and Side Chains” (ACS Med Chem Lett, 2024)",
  "key": {"Quadruplex DNA [1]": {"tested_on": "Quadruplex DNA", "experiment": "Stabilization of G-quadruplex h-TELO 5-FAM-TTGGGTTAGGGTTAGGGTTAGGGA-TAMRA-3 (unknown origin) assessed as change in melting temperature at 1 uM incubated for 1 hr in dark condition by FRET-based melting assay", "format": "nucleic-acid assay", "in_short": "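FRET melting of dual-fluorophore-tagged oligonucleotides (200 nM) in 60 mM potassium cacodylate buffer, pH 7.4, with ligand at 1 μM; ΔTm taken against the ligand-free oligonucleotide Tm as control.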"}, "Quadruplex DNA [2]": {"tested_on": "Quadruplex DNA", "experiment": "Stabilization of G-quadruplex c-KIT1 5-FAM-GGGAGGGCGCTGGGAGGAGGG-TAMRA-3 (unknown origin) assessed as change in melting temperature at 3 uM incubated for 1 hr in dark condition by FRET-based melting assay", "format": "nucleic-acid assay", "in_short": "(§1)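 FRET melting of dual-fluorophore (FAM/TAMRA) tagged G-quadruplex (200 nM) in 60 mM potassium cacodylate, pH 7.4. The screen used 1 μM ligand; dose series used 1, 3, 5, 7 and 10 μM. ΔTm was taken against the Tm of the same oligonucleotide without ligand.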"}, "Quadruplex DNA [3]": {"tested_on": "Quadruplex DNA", "experiment": "Stabilization of G-quadruplex c-KIT1 5-FAM-GGGAGGGCGCTGGGAGGAGGG-TAMRA-3 (unknown origin) assessed as change in melting temperature at 5 uM incubated for 1 hr in dark condition by FRET-based melting assay", "format": "nucleic-acid assay", "in_short": "as §1"}, "Quadruplex DNA [4]": {"tested_on": "Quadruplex DNA", "experiment": "Stabilization of G-quadruplex c-KIT1 5-FAM-GGGAGGGCGCTGGGAGGAGGG-TAMRA-3 (unknown origin) assessed as change in melting temperature at 10 uM incubated for 1 hr in dark condition by FRET-based melting assay", "format": "nucleic-acid assay", "in_short": "as §1"}, "Quadruplex DNA [5]": {"tested_on": "Quadruplex DNA", "experiment": "Stabilization of fluorophore tagged G-quadruplex c-KIT1 (unknown origin) assessed as change in melting temperature in presence of 0 to 100 equiv calf thymus DNA at 1 uM incubated for 1 hr in dark condition by competitive FRET-based melting assay", "format": "nucleic-acid assay", "in_short": "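Competitive FRET melting with fluorophore-labeled c-KIT 1 G-quadruplex and 1 μM ligand. Unlabeled calf thymus DNA was added at 0, 1, 5, 10, 50 and 100 molar equivalents over the labeled DNA, and ΔTm was monitored.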"}, "Quadruplex DNA [6]": {"tested_on": "Quadruplex DNA", "experiment": "Binding affinity to excessive G-quadruplex c-KIT1 5-FAM-GGGAGGGCGCTGGGAGGAGGG-TAMRA-3 (unknown origin) assessed as fold increase in fluorescence intensity at 1 uM incubated for 1 hr in dark condition by fluorescence spectroscopy assay relative to VEGF", "format": "nucleic-acid assay", "in_short": "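Ligand (1.0 μM) titrated to saturation with increasing G-quadruplex in 100 mM Tris-KCl buffer, pH 7.4. The value is the ratio of the c-KIT 1 fold change in fluorescence intensity to the fold change obtained with VEGF or c-KIT 2.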"}, "Quadruplex DNA [7]": {"tested_on": "Quadruplex DNA", "experiment": "Binding affinity to excessive G-quadruplex c-KIT1 5-FAM-GGGAGGGCGCTGGGAGGAGGG-TAMRA-3 (unknown origin) assessed as fold increase in fluorescence intensity at 1 uM incubated for 1 hr in dark condition by fluorescence spectroscopy assay", "format": "nucleic-acid assay", "in_short": "(§2)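 Fluorimetric titration in 100 mM Tris-KCl buffer, pH 7.4. Ligand fixed at 1.0 μM and titrated with increasing concentrations of each G-quadruplex until fluorescence saturation. The fold increase in ligand fluorescence intensity was read, and Kd was derived from the titration plot.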"}, "Quadruplex DNA [8]": {"tested_on": "Quadruplex DNA", "experiment": "Binding affinity to excessive G-quadruplex c-KIT2 5-FAM-GGGCGGGCGCGAGGGAGGGG-TAMRA-3 (unknown origin) assessed as fold increase in fluorescence intensity at 1 uM incubated for 1 hr in dark condition by fluorescence spectroscopy assay", "format": "nucleic-acid assay", "in_short": "as §2"}, "Quadruplex DNA [9]": {"molecular_target": "Quadruplex DNA", "experiment": "Binding affinity to G-quadruplex BCL-2 5-FAM-AGGGGCGGGCGCGGGAGGAAGGGGGCGGGAGCGGGGCTG-TAMRA-3 (unknown origin) assessed as dissociation constant by fluorescence spectroscopy assay", "format": "nucleic-acid assay", "in_short": "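Fluorimetric titration of ligand held at 1.0 μM with increasing concentrations of G4 or dsDNA until saturation. Change in ligand fluorescence intensity was fitted for Kd. Run in 100 mM Tris-KCl buffer, pH 7.4.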"}, "Quadruplex DNA [10]": {"tested_on": "Quadruplex DNA", "experiment": "Binding affinity to G-quadruplex c-KIT1 5-FAM-GGGAGGGCGCTGGGAGGAGGG-TAMRA-3 (unknown origin) assessed as stability by CD spectra analysis", "format": "nucleic-acid assay"}, "Quadruplex DNA [11]": {"molecular_target": "Quadruplex DNA", "experiment": "Binding affinity to G-quadruplex BCL-2 5-FAM-AGGGGCGGGCGCGGGAGGAAGGGGGCGGGAGCGGGGCTG-TAMRA-3 (unknown origin) assessed as dissociation constant by measuring thermogram by isothermal titration calorimetry (ITC) assay", "format": "nucleic-acid assay", "in_short": "(§3)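 ITC of ligand binding to folded G4 in 100 mM Tris-KCl buffer, pH 7.4. Kd and stoichiometry were obtained from the isothermal heat curve and binding isotherm.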"}, "Quadruplex DNA [12]": {"molecular_target": "Quadruplex DNA", "experiment": "Binding affinity to G-quadruplex c-KIT 2 5-FAM-GGGCGGGCGCGAGGGAGGGG-TAMRA-3 (unknown origin) assessed as dissociation constant by measuring thermogram by isothermal titration calorimetry (ITC) assay", "format": "nucleic-acid assay", "in_short": "as §3"}, "[13]": {"experiment": "Induction of cell permeation in human c-KIT-positive K562 cell membrane assessed as fold increase in (G- quadruplex/antibody complex) BG4 foci at 3 uM measured after 24 hrs by immunofluorescence assay", "format": "functional", "in_short": "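K562 cells were treated with ligand (3 or 5.5 μM) and immunostained with G4-specific antibody BG4. Nuclear BG4 foci were counted by confocal microscopy and expressed relative to untreated cells.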"}, "K562": {"tested_on": "K562", "experiment": "Attenuation of proto-oncogene expression in human c-KIT-positive K562 cells assessed as reduction in BCL-2 oncogene expression at 6 uM measured after 24 hrs by qRT-PCR analysis relative to control", "format": "functional", "in_short": "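K562 cells treated 24 h at two doses per ligand (3 and 6 μM, 5.5 and 11 μM; positive control 2 and 4 μM). c-KIT, c-MYC and BCL-2 mRNA measured by qRT-PCR and normalized to housekeeping gene 18s, relative to untreated control.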"}, "[14]": {"experiment": "Reduction of c-KIT oncogene expression in human K562 cells transfected with c-KIT plasmid construct assessed as reduction in luciferase expression at 3 uM measured after 36 hrs by luciferase reporter assay", "format": "functional", "in_short": "(§4)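 K562 cells were transfected with luciferase plasmids carrying the c-KIT, c-MYC or BCL-2 promoter G4. They were then treated with ligand (3 and 6 μM or 5.5 and 11 μM), and relative luciferase expression was measured.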"}, "[15]": {"experiment": "Reduction of c-KIT oncogene expression in human K562 cells transfected with c-KIT plasmid construct assessed as reduction in luciferase expression at 6 uM measured after 36 hrs by luciferase reporter assay", "format": "functional", "in_short": "as §4"}, "[16]": {"experiment": "Reduction of BCL-2 oncogene expression in human K562 cells transfected with BCL-2 plasmid construct assessed as reduction in luciferase expression at 3 uM measured after 36 hrs by luciferase reporter assay", "format": "functional", "in_short": "as §4"}, "[17]": {"experiment": "Reduction of c-KIT protein expression in human K562 cells at 3 uM measured after 24 hrs by Western blotting analysis relative to control", "format": "functional", "in_short": "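K562 cells were treated with ligand (3 and 6 μM or 5.5 and 11 μM). c-KIT protein was measured by Western blot with GAPDH as the housekeeping reference, relative to control.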"}},
  "note": "The source made the active and inactive calls. The calls are words filed in the database; no cut-off is given here.",
  "data": [
    {"smiles": "CN(C)CCCNC(=O)c1ccc(-n2cc(-c3ccc4[nH]c5ccccc5c4c3)nn2)cc1", "values": [
      {"measurement": "ΔTm", "setting": "Quadruplex DNA [1]", "result": 4.5, "unit": "°C"},
      {"measurement": "ΔTm", "setting": "Quadruplex DNA [2]", "result": 22.6, "unit": "°C"},
      {"measurement": "ΔTm", "setting": "Quadruplex DNA [3]", "result": 25.5, "unit": "°C"},
      {"measurement": "ΔTm", "setting": "Quadruplex DNA [4]", "result": 26.5, "unit": "°C"},
      {"measurement": "Activity", "setting": "Quadruplex DNA [5]", "result": "Active"},
      {"measurement": "fold change (FC)", "setting": "Quadruplex DNA [6]", "result": 2.8},
      {"measurement": "fold change (FC)", "setting": "Quadruplex DNA [7]", "result": 5.2},
      {"measurement": "fold change (FC)", "setting": "Quadruplex DNA [8]", "result": 1.6},
      {"measurement": "Kd", "setting": "Quadruplex DNA [9]", "result": 4.8, "unit": "µM"},
      {"measurement": "Activity", "setting": "Quadruplex DNA [10]", "result": "Active"},
      {"measurement": "Kd", "setting": "Quadruplex DNA [11]", "result": 10.8, "unit": "µM"},
      {"measurement": "Kd", "setting": "Quadruplex DNA [12]", "result": 20.9, "unit": "µM"},
      {"measurement": "fold change (FC)", "setting": "[13]", "result": 5.4},
      {"measurement": "inhibition at 6 µM", "setting": "K562", "result": 39, "unit": "%"},
      {"measurement": "inhibition at 3 µM", "setting": "[14]", "result": 22, "unit": "%"},
      {"measurement": "inhibition at 6 µM", "setting": "[15]", "result": 69, "unit": "%"},
      {"measurement": "inhibition at 3 µM", "setting": "[16]", "result": 7.8, "unit": "%"},
      {"measurement": "inhibition at 3 µM", "setting": "[17]", "result": 23.3, "unit": "%"}
    ]}
  ]
}
